In ChEMBL document CHEMBL3822380, “Simple avarone mimetics as selective agents against multidrug resistant cancer cells” (Eur J Med Chem, 2016):
In brackets after ≈: the same amount, converted by molar mass. Activity calls are given as the source filed them.

Key:
[1] = test system: Micrococcus luteus; assay: Antibacterial activity against Micrococcus luteus ATCC 4698 by broth microdilution method; format: functional; details: NCTC 2665
Summary of the method: (§1)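 Broth microdilution per NCCLS. Compounds dissolved in DMSO as 10 mg/mL stock, diluted in Mueller Hinton broth (bacteria) or Sabouraud dextrose broth (fungi). Amikacin served as the positive control for bacteria and nystatin for fungi.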

[2] = test system: Clostridium sporogenes; assay: Antibacterial activity against Clostridium sporogenes ATCC 19404 by broth microdilution method; format: functional; summary of the method: as §1
[3] = test system: Escherichia coli; assay: Antibacterial activity against Escherichia coli ATCC 25922 by broth microdilution method; format: functional; summary of the method: as §1
[4] = test system: Proteus hauseri; assay: Antibacterial activity against Proteus hauseri ATCC 13315 by broth microdilution method; format: functional; summary of the method: as §1
[5] = test system: Salmonella enteritidis; assay: Antibacterial activity against Salmonella enterica subsp. enterica serovar Enteritidis ATCC 13076 by broth microdilution method; format: functional; summary of the method: as §1
[6] = test system: Pseudomonas aeruginosa; assay: Antibacterial activity against Pseudomonas aeruginosa ATCC 9027 by broth microdilution method; format: functional; summary of the method: as §1
[7] = test system: Candida albicans; assay: Antifungal activity against Candida albicans ATCC 10231 by broth microdilution method; format: functional; summary of the method: as §1
[8] = test system: Saccharomyces cerevisiae; assay: Antifungal activity against Saccharomyces cerevisiae ATCC 9763 by broth microdilution method; format: functional; summary of the method: as §1
[9] = test system: Aspergillus brasiliensis; assay: Antifungal activity against Aspergillus brasiliensis ATCC 16404 by broth microdilution method; format: functional; summary of the method: as §1
[10] = test system: Kocuria rhizophila; assay: Antibacterial activity against Kocuria rhizophila ATCC 9341 by broth microdilution method; format: functional; details: DC2201; summary of the method: as §1
[11] = test system: NCI-H460; assay: Cytotoxicity against human NCI-H460 cells after 72 hrs by MTT assay; format: functional, cell-based; details: NCI-H460, 72 h
Summary of the method: (§2)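 Seeding in 96-well plates at 1000 (NCI-H460), 2000 (NCI-H460/R) or 4000 (HaCaT) cells/well, treated after 24 h for 72 h. MTT at 0.4 mg/mL final, 4 h at 37 °C. Formazan dissolved in DMSO, absorbance read at 540 nm. Inhibition % = (1 − A treated/A untreated)×100. IC30 and IC50 obtained by linear regression.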

[12] = test system: NCI-H460; assay: Cytotoxicity against multidrug resistant human NCI-H460 cells after 72 hrs by MTT assay; format: functional, cell-based; details: NCI-H460, 72 h; summary of the method: as §2
[13] = test system: HaCaT; assay: Cytotoxicity against human HaCaT cells after 72 hrs by MTT assay; format: cell-based; details: for IC50: Homo sapiens, HaCaT; for IC30: human, hacat; summary of the method: as §2
[14] = Selectivity ratio of IC30/IC50 for human HaCaT cells to IC30/IC50 for human NCI-H460 cells; format: ADME, cell-based; details: HaCaT cells versus NCI-H460 cells
Summary of the method: (§3)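 Fold threshold of 1.5 used to call selectivity to cancer cells, resistance, or selectivity to MDR cells.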

[15] = Selectivity ratio of IC30/IC50 for human HaCaT cells to IC30/IC50 for multidrug resistant human NCI-H460 cells; format: ADME, cell-based; details: HaCaT cells versus multidrug resistant NCI-H460 cells; summary of the method: as §3
[16] = test system: NCI-H460; assay: Resistance index, ratio of IC30/IC50 for multidrug resistant human NCI-H460 cells to IC30/IC50 for human NCI-H460 cells; format: functional; summary of the method: as §3
[17] = test system: Staphylococcus aureus; assay: Antibacterial activity against Staphylococcus aureus ATCC 6538 by broth microdilution method; format: functional; summary of the method: as §1
[18] = test system: Bacillus spizizenii; assay: Antibacterial activity against Bacillus subtilis ATCC 6633 by broth microdilution method; format: functional; summary of the method: as §1
[19] = test system: Micrococcus luteus; assay: Antibacterial activity against Micrococcus luteus ATCC 10240 by broth microdilution method; format: functional; summary of the method: as §1
[20] = test system: NCI-H460; assay: Induction of apoptosis in human NCI-H460 cells assessed as live cells at 25 uM after 72 hrs by annexin-V/propidium iodide staining-based flow cytometric analysis (reference value: 98.3%); format: functional
[21] = test system: NCI-H460; assay: Induction of apoptosis in human NCI-H460 cells assessed as early apoptotic cells at 25 uM after 72 hrs by annexin-V/propidium iodide staining-based flow cytometric analysis (reference value: 0.3%); format: functional
[22] = test system: NCI-H460; assay: Induction of apoptosis in human NCI-H460 cells assessed as late apoptotic/necrotic cells at 25 uM after 72 hrs by annexin-V/propidium iodide staining-based flow cytometric analysis (reference value: 0.2%); format: functional
[23] = test system: NCI-H460; assay: Induction of apoptosis in human NCI-H460 cells assessed as dead cells at 25 uM after 72 hrs by annexin-V/propidium iodide staining-based flow cytometric analysis (reference value: 1.2%); format: functional
[24] = test system: NCI-H460; assay: Induction of apoptosis in multidrug resistant human NCI-H460 cells assessed as live cells at 25 uM after 72 hrs by annexin-V/propidium iodide staining-based flow cytometric analysis (reference value: 96.4%); format: functional
[25] = test system: NCI-H460; assay: Induction of apoptosis in multidrug resistant human NCI-H460 cells assessed as early apoptotic cells at 25 uM after 72 hrs by annexin-V/propidium iodide staining-based flow cytometric analysis (reference value: 1.1%); format: functional
[26] = test system: NCI-H460; assay: Induction of apoptosis in multidrug resistant human NCI-H460 cells assessed as late apoptotic/necrotic cells at 25 uM after 72 hrs by annexin-V/propidium iodide staining-based flow cytometric analysis (reference value: 1%); format: functional
[27] = test system: NCI-H460; assay: Induction of apoptosis in multidrug resistant human NCI-H460 cells assessed as dead cells at 25 uM after 72 hrs by annexin-V/propidium iodide staining-based flow cytometric analysis (reference value: 1.5%); format: functional
[28] = Induction of apoptosis in human HaCaT cells assessed as live cells at 25 uM after 72 hrs by annexin-V/propidium iodide staining-based flow cytometric analysis (reference value: 96.8%); format: cell-based; details: read-out: Activity
[29] = test system: HaCaT; assay: Induction of apoptosis in human HaCaT cells assessed as early apoptotic cells at 25 uM after 72 hrs by annexin-V/propidium iodide staining-based flow cytometric analysis (reference value: 0.2%); format: cell-based
[30] = test system: HaCaT; assay: Induction of apoptosis in human HaCaT cells assessed as late apoptotic/necrotic cells at 25 uM after 72 hrs by annexin-V/propidium iodide staining-based flow cytometric analysis (reference value: 0.2%); format: cell-based
[31] = test system: HaCaT; assay: Induction of apoptosis in human HaCaT cells assessed as dead cells at 25 uM after 72 hrs by annexin-V/propidium iodide staining-based flow cytometric analysis (reference value: 2.8%); format: cell-based
[32] = test system: NCI-H460; assay: Selectivity ratio of IC30/IC50 for human NCI-H460 cells to IC30/IC50 for multidrug resistant human NCI-H460 cells; format: functional; summary of the method: as §3
[33] = test system: NCI-H460; assay: Induction of superoxide anion generation in human NCI-H460 cells at 25 uM after 72 hrs by DHE staining-based flow cytometric analysis relative to control; format: functional, cell-based
Summary of the method: (§4)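 Seeded as for cell death (50,000 or 100,000 cells/well), treated 72 h at 25 µM, with CDDP 5 µM as control. Adherent cells trypsinized and loaded with 1 µM DHE for 30 min at 37 °C in the dark, then washed twice in PBS. Flow cytometry at ex 488/em 585 nm (FL2-H). Mean fluorescence intensity corrected for autofluorescence and compared with untreated control.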

[34] = test system: NCI-H460; assay: Induction of superoxide anion generation in multidrug resistant human NCI-H460 cells at 25 uM after 72 hrs by DHE staining-based flow cytometric analysis relative to control; format: functional, cell-based; summary of the method: as §4
[35] = test system: HaCaT; assay: Induction of superoxide anion generation in human HaCaT cells at 25 uM after 72 hrs by DHE staining-based flow cytometric analysis relative to control; format: cell-based; summary of the method: as §4
[36] = test system: NCI-H460; assay: Induction of mitochondrial membrane potential depolarization in human NCI-H460 cells at 25 uM after 15 mins by JC1-staining-based flow cytometric analysis; format: functional, cell-based
Summary of the method: (§5)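 Cells treated with 25 µM compound, with CDDP 5 µM as control. Stained with JC-1 for 15 min at 37 °C in a CO2 incubator, washed twice in assay buffer and resuspended in PBS. Flow cytometry read red aggregate (FL2-H) versus green monomer (FL1-H) fluorescence. Live cells were also imaged by fluorescence microscopy.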

[37] = test system: NCI-H460; assay: Induction of mitochondrial membrane potential depolarization in multidrug resistant human NCI-H460 cells at 25 uM after 15 mins by JC1-staining-based flow cytometric analysis; format: functional, cell-based; summary of the method: as §5
[38] = test system: HaCaT; assay: Induction of mitochondrial membrane potential depolarization in human HaCaT cells at 25 uM after 15 mins by JC1-staining-based flow cytometric analysis; format: cell-based; details: 0.25 h; summary of the method: as §5

`CCCCNC1=CC(=O)C(C(C)(C)C)=CC1=O` showed an MIC [1] of 2470 µM (≈ 581 µg/mL), an MIC [2] of 1240 µM (≈ 291 µg/mL) and an MIC [3] of 19 µM (≈ 4.47 µg/mL). It also gave an MIC [4] of 1240 µM (≈ 291 µg/mL), an MIC [5] of 620 µM (≈ 146 µg/mL) and an MIC [6] of 620 µM (≈ 146 µg/mL). It also gave an MIC [7] of 77 µM (≈ 18.1 µg/mL), an MIC [8] of 154 µM (≈ 36.2 µg/mL) and an MIC [9] of 2460 µM (≈ 580 µg/mL). It also gave an MIC [10] of 2470 µM (≈ 581 µg/mL), an IC30 [11] of 5 µM and an IC50 [11] of 36 µM. For the same compound, the IC30 [12] was 19 µM, the IC50 [12] was 72 µM and the IC50 [13] was > 100 µM. The IC30 [13] was 50 µM, the selectivity ratio [14] was ≤ 1.5 and the selectivity ratio [15] was ≤ 1.5. The Ratio [16] was “<=1.5”, the MIC [17] was 38 µM (≈ 8.94 µg/mL) and the MIC [18] was 1240 µM (≈ 291 µg/mL). It also gave an MIC [19] of 38 µM (≈ 8.94 µg/mL).

`CC(C)(C)C1=CC(=O)C=C(NCCc2ccccc2)C1=O` gave an MIC [1] of 2210 µM (≈ 626 µg/mL), an MIC [2] of 4420 µM (≈ 1250 µg/mL) and an MIC [3] of 9 µM (≈ 2.55 µg/mL). The MIC [4] was 17700 µM (≈ 5010 µg/mL), the MIC [5] was 4420 µM (≈ 1250 µg/mL) and the MIC [6] was 4420 µM (≈ 1250 µg/mL). The MIC [7] was 34 µM (≈ 9.63 µg/mL), the MIC [8] was 34 µM (≈ 9.63 µg/mL) and the MIC [9] was 1110 µM (≈ 313 µg/mL). It also gave an Activity [20] of 66.1%, an Activity [21] of 2.4% and an Activity [22] of 9.5%. The Activity [23] was 22%, the Activity [24] was 45.9% and the Activity [25] was 2%. It also gave an Activity [26] of 11.8%, an Activity [27] of 40.3% and a viability at 72 h, 25 µM [28] of 74.8%. It also gave an Activity [29] of 4.1%, an Activity [30] of 6.9% and an Activity [31] of 14.2%. The MIC [10] was 17700 µM (≈ 5010 µg/mL), the IC30 [11] was 7 µM and the IC50 [11] was 14 µM. The IC30 [12] was 3 µM, the IC50 [12] was 6 µM and the IC50 [13] was 23 µM. For the same compound, the IC30 [13] was 19 µM, the selectivity ratio [14] was ≤ 1.5 and the selectivity ratio [15] was ≤ 1.5. For the same compound, the selectivity ratio [32] was “<=1.5”, the Activity [33] was “inactive” and the Activity [34] was “Active”. The Activity [35] was “Non-toxic”, the Activity [36] was “Active” and the Activity [37] was “Active”. For the same compound, the Activity [38] was “Non-toxic”, the MIC [17] was 9 µM (≈ 2.55 µg/mL) and the MIC [18] was 4420 µM (≈ 1250 µg/mL). For the same compound, the MIC [19] was 34 µM (≈ 9.63 µg/mL).
